{"source": "PubChem BioAssay AID743247", "about": "(Broad Institute, 2014)", "note": "The campaign covered roughly 350,000 compounds. About 300 (0.086%) were called active. Shown is part of a subset that was picked to be rich in actives. A number with no mark means an inactive call.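 The calls were made as follows: active = mean inhibition across replicates of 30% or more, regardless of how many single replicates reach that level; inconclusive = mean under 30% yet at least half of replicates reach 30%; inactive = the rest.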", "data": [{"experiment": "blockers of fibronectin fibrillogenesis by fibroblasts – AH1F cells, Alexa488-fibronectin fluorescence, plate reader, primary screen (AID 743247);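 also: positive control wells lacked labelled fibronectin entirely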", "conditions": "Alexa488-fibronectin deposition fluorescence, overnight, at 12.6 µM, hits give high values", "how_it_was_run": "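Material: AH1F fibroblast monolayer depositing Alexa488-labelled fibronectin into matrix | Input: 10000 AH1F cells/well | Medium: DMEM plus 2% serum, read in PBS | Reagent: Alexa488-fibronectin, 24 nM final in well | Compound dosing: One dose per compound, pinned | Schedule: 1 h adhesion, overnight exposure | Measured by: Fluorescence at 485 nm excitation, 525 nm emission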", "values": [{"smiles": "CCCNC(=O)Nc1ccc2c(c1)C(=O)N(C)C[C@@H](OC)[C@@H](C)CN(Cc1ccccn1)[C@@H](C)CO2", "inhibition": "0.86%"}, {"smiles": "CCC(=O)N(C)C[C@H]1Oc2ncc(-c3ccc(C#N)cc3)cc2C(=O)N([C@@H](C)CO)C[C@H]1C", "inhibition": "-1.88%"}, {"smiles": "O=C(Nc1nc(-c2ccncc2)cs1)C1COc2ccccc2O1", "note": "(configuration not stated)", "inhibition": "30.8% (active)"}, {"smiles": "COc1ccccc1NC(=O)N[C@H]1C=C[C@@H](CC(=O)N[C@@H](C)c2ccccc2)O[C@@H]1CO", "inhibition": "-15.6%"}, {"smiles": "O=C1NCCCOCc2cn(nn2)CC[C@@H]1Cc1ccc(-c2ccccc2)cc1", "inhibition": "1.3%"}, {"smiles": "O=C(C1CCC1)N1CC(=O)N2[C@H](CO)[C@H](c3ccc(C#CCc4ccccc4)cc3)[C@@H]2C1", "inhibition": "-13.2%"}, {"smiles": "CC(=O)NC[C@H]1[C@H](c2ccc(C3=CCCCC3)cc2)[C@@H](CO)N1C(=O)NC(C)C", "inhibition": "-4.24%"}, {"smiles": "C[C@@H]1CCCCO[C@H](CN(C)C(=O)CCCN(C)C)[C@@H](C)CN([C@@H](C)CO)C(=O)c2cc(NC(=O)c3ccncc3)ccc2O1", "inhibition": "-3.34%"}, {"smiles": "O=C(Nc1cc(F)ccc1F)N[C@H]1CC[C@H](CCn2cc(C3CCCC3)nn2)O[C@@H]1CO", "inhibition": "-1.92%"}, {"smiles": "CNC[C@@H]1Oc2ccc(NC(C)=O)cc2CC(=O)N(C)C[C@@H]1C", "inhibition": "-0.299%"}, {"smiles": "O=C(C[C@@H]1CC[C@@H](NC(=O)Nc2ccc(F)cc2)[C@H](CO)O1)NCCN1CCCC1", "inhibition": "0.829%"}, {"smiles": "CCc1nc2c(OCCOc3ccccc3)cccn2c1N(C)C(=O)c1ccccc1F", "inhibition": "-0.297%"}, {"smiles": "CO[C@H]1CN(C)C(=O)c2ccc(NC(=O)C3CC3)cc2OC[C@@H](C)N(C(=O)c2ccccn2)C[C@@H]1C", "inhibition": "2.68%"}, {"smiles": "COc1ccc(-c2ccc3c(c2)[C@@H]2[C@@H](CCN2C(=O)NC2CCCC2)[C@@H](CO)N3C)cc1", "inhibition": "5.47%"}, {"smiles": "Cc1ccc(Nc2nnc(SC(C)C(=O)NC3CC3)s2)cc1", "note": "(configuration not stated)", "inhibition": "9.55%"}, {"smiles": "O=C(C1CCCCC1)N1CC(=O)N2[C@H](CO)[C@H](c3ccc(-c4ccccc4F)cc3)[C@H]2C1", "inhibition": "-7.64%"}, {"smiles": "CC(C)NC(=O)N(C)C[C@@H]1OCCCC[C@H](C)Oc2ccc(NC(=O)Nc3ccccc3)cc2C(=O)N([C@H](C)CO)C[C@@H]1C", "inhibition": "1.11%"}, {"smiles": "CN(C)CC(=O)N[C@@H]1CC[C@H](CCn2cc(C3CCCC3)nn2)O[C@H]1CO", "inhibition": "5.53%"}, {"smiles": "Cc1cccc(CS(=O)(=O)c2ncc(Cl)c(C(=O)Nc3ccc(F)cc3)n2)c1", "inhibition": "34.8% (active)"}, {"smiles": "CNC(=O)C[C@@H]1CC[C@@H]2[C@H](COc3ccc(NC(=O)c4cccs4)cc3C(=O)N2C)O1", "inhibition": "-9.79%"}, {"smiles": "C[C@@H]1CN([C@@H](C)CO)C(=O)c2c(c3ccccc3n2C)-c2ccccc2CO[C@H]1CN(C)C(=O)N[C@H](C)c1ccccc1", "inhibition": "-3.56%"}, {"smiles": "C[C@@H]1COCc2cnnn2CC[C@H](Cc2ccccc2)C(=O)N1", "inhibition": "-8.72%"}, {"smiles": "CC(C)[C@@H]1COCc2cn(nn2)CC[C@@H](C)C(=O)N1", "inhibition": "-0.112%"}, {"smiles": "CC(C)NC(=O)N[C@H]1CC[C@H](CC(=O)NCCCN(C)C)O[C@H]1CO", "inhibition": "-22.3%"}, {"smiles": "COCC(=O)N(C)C[C@H]1[C@@H](c2ccccc2)[C@H](CO)N1C(=O)Cc1ccncc1", "inhibition": "-3.58%"}, {"smiles": "COc1ccc(NC(=O)N2C[C@H](O)COC[C@H]3O[C@@H](CC(=O)N4CCN(C)CC4)CC[C@@H]32)cc1", "inhibition": "-2.89%"}, {"smiles": "COc1ccccc1S(=O)(=O)N1C[C@@H](O)COC[C@H]2O[C@H](CC(=O)O)CC[C@@H]21", "inhibition": "-7.66%"}, {"smiles": "O=C(C[C@@H]1CC[C@@H](NS(=O)(=O)c2ccc(F)cc2)[C@@H](CO)O1)NCCc1ccncc1", "inhibition": "-5.79%"}, {"smiles": "O=C(C[C@@H]1C=C[C@@H](NC(=O)c2cccnc2)[C@H](CO)O1)NCc1ccncn1", "inhibition": "11.1%"}, {"smiles": "COc1ccc([C@@H]2C/C=C\\C[C@@H](c3ccc4c(c3)OCO4)NC(=O)CCC(=O)N2)c(OC)c1", "inhibition": "8.56%"}, {"smiles": "COc1ccc(S(=O)(=O)N2C[C@H](O)COC[C@@H]3O[C@H](CC(=O)NCCN4CCCCC4)CC[C@H]32)cc1", "inhibition": "4.18%"}, {"smiles": "C[C@@H]1CC=CC[C@H](c2ccc(F)cc2)NC(=O)[C@@H](Cc2ccccc2)N(C)C(=O)c2ccccc2O1", "note": "(mixture of isomers)", "inhibition": "7.06%"}, {"smiles": "C[C@H](CO)N1C[C@H](C)[C@@H](CN(C)C(=O)C2CC2)Oc2ncc(C#CC(C)(C)O)cc2C1=O", "inhibition": "-19.9%"}, {"smiles": "O=C(C[C@H]1CC[C@@H]2[C@H](COC[C@@H](O)CN2CC2CC2)O1)NCC1CC1", "inhibition": "-7.99%"}, {"smiles": "O=C1N[C@H](c2ccccc2)COCc2cn(nn2)CC[C@H]1Cc1cccc(Cl)c1", "inhibition": "-1.96%"}, {"smiles": "C[C@H]1CCCCO[C@H](CN(C)C(=O)Nc2ccc(F)cc2)[C@@H](C)CN([C@@H](C)CO)C(=O)c2cc(NC(=O)CCC(F)(F)F)ccc2O1", "inhibition": "7.35%"}, {"smiles": "COC(=O)c1nc(NC(=O)c2ccccc2)n[nH]1", "inhibition": "5.02%"}, {"smiles": "CC(=O)N(C)C[C@H]1Oc2ncc(C#Cc3ccc(F)cc3)cc2C(=O)N([C@H](C)CO)C[C@@H]1C", "inhibition": "11.6%"}, {"smiles": "CCOC(=O)c1cnc(SCc2nc(N)nc(Nc3ccc(OC)cc3)n2)nc1N", "inhibition": "14.2% (active)"}, {"smiles": "O=C(CCN1CCN(C/C=C/c2ccccc2)CC1)Nc1ccccc1Cl", "inhibition": "15.1%"}, {"smiles": "CC(=O)N1[C@H](CNC(=O)CN(C)C)[C@H](c2ccc(C3=CCCC3)cc2)[C@@H]1CO", "inhibition": "13.6%"}, {"smiles": "O=C(C1CCC1)N1CC2(C1)[C@H](c1ccccc1)[C@H](CO)N2Cc1nccs1", "inhibition": "4.67%"}, {"smiles": "COc1ccc2c3c(n(C)c2c1)[C@H](CO)N(C(C)=O)CC31CN(Cc2ccc(Cl)cc2)C1", "inhibition": "9.57%"}, {"smiles": "CS(=O)(=O)N1C[C@@H]2C(c3ccccc3)[C@H](C1)N2CC(F)(F)F", "note": "(some centres not stated)", "inhibition": "-13.1%"}, {"smiles": "C[C@@H]1CC=CC[C@@H](c2ccccc2)NC(=O)[C@@H](Cc2ccccc2)N(C)C(=O)c2ccccc2O1", "note": "(mixture of isomers)", "inhibition": "15.9%"}, {"smiles": "Cc1ccc(CS(=O)(=O)c2ncc(Cl)c(C(=O)Nc3nnc(C)s3)n2)cc1", "inhibition": "0.254%"}, {"smiles": "CC[C@@H]1CC=CC[C@H](C)Oc2ccccc2C(=O)N(C)[C@H](Cc2ccccc2)C(=O)N1", "note": "(mixture of isomers)", "inhibition": "-1.05%"}, {"smiles": "CC(C)NC(=O)Nc1ccc2c(c1)CC(=O)N(C)C[C@@H](C)[C@@H](CN(C)C(=O)OC(C)(C)C)O2", "inhibition": "-1.15%"}, {"smiles": "COc1ccc2c3c(n(C)c2c1)[C@H](CO)N(C)CC31CN(S(=O)(=O)c2cccc(C)c2)C1", "inhibition": "11.9%"}, {"smiles": "C[C@@H]1CN([C@H](C)CO)S(=O)(=O)c2ccc(C#CC3CC3)cc2O[C@H]1CN(C)C(=O)C1CCCCC1", "inhibition": "-1.06%"}, {"smiles": "CC(C)NC(=O)Nc1cccc2c1O[C@@H](CN(C)C(=O)NC(C)C)[C@@H](C)CN(C)C2=O", "inhibition": "3.55%"}, {"smiles": "CO[C@@H]1CN(C)C(=O)c2cc(NC(=O)c3cccc(Oc4ccccc4)c3)ccc2OC[C@H](C)NC[C@@H]1C", "inhibition": "15.5%"}, {"smiles": "CC(C)NC(=O)Nc1cccc2c1O[C@H](CN(C)Cc1ccc3c(c1)OCO3)[C@H](C)CN([C@H](C)CO)C2=O", "inhibition": "7.48%"}, {"smiles": "O=C1CCCCn2nncc2COC[C@@H](Cc2ccccc2)N1", "inhibition": "5.42%"}, {"smiles": "C/C=C/c1ccc(C2[C@H]3CNC[C@@H]2N3CC2CCOCC2)cc1", "note": "(some centres not stated)", "inhibition": "3.6%"}, {"smiles": "CC(=O)N1[C@H](CO)[C@@H](c2ccc(-c3ccc(F)cc3)cc2)[C@H]1CNC(=O)C1CC1", "inhibition": "-16%"}, {"smiles": "COc1cccc(C#Cc2ccc3c(c2)[C@@H]2[C@@H](CCN2S(=O)(=O)c2ccc(C)cc2)[C@@H](CO)N3)c1", "inhibition": "2.44%"}, {"smiles": "COc1ccc2c3c(n(C)c2c1)[C@@H](CO)N(Cc1ccncc1)CC31CN(C(=O)Nc2cccc(F)c2)C1", "inhibition": "-9.67%"}, {"smiles": "C[C@H]1CCCCO[C@@H](CN(C)C(=O)Nc2ccccc2)[C@@H](C)CN([C@@H](C)CO)C(=O)c2cc(NC(=O)CCC(F)(F)F)ccc2O1", "inhibition": "-5.23%"}, {"smiles": "CC(C)NC(=O)N(C)C[C@H]1Oc2c(cccc2N(C)C)C(=O)N(C)C[C@H]1C", "inhibition": "0.739%"}, {"smiles": "O=C(OCc1ccc(-c2ccccc2)cc1)c1cccc(O)c1", "inhibition": "7.52%"}, {"smiles": "C[C@@H]1CN(C)C(=O)c2cc([N+](=O)[O-])ccc2O[C@@H]1CN(C)C(=O)OC(C)(C)C", "inhibition": "-15.7%"}, {"smiles": "Cc1cccc(S(=O)(=O)N2CC[C@@H]3[C@H]2c2cc(C#Cc4ccccc4F)ccc2N[C@@H]3CO)c1", "inhibition": "15.8%"}, {"smiles": "CO[C@H]1CN(C)C(=O)c2ccc(NC(C)=O)cc2OC[C@@H](C)N(C(=O)c2ccncc2)C[C@@H]1C", "inhibition": "-5.05%"}, {"smiles": "CC(C)NC(=O)N(C)C[C@H]1Oc2ccc(N(C)C)cc2CC(=O)N(C)C[C@@H]1C", "inhibition": "-2.09%"}, {"smiles": "C[C@H]1CN(C)C(=O)c2cc(N(C)C)ccc2O[C@H]1CN(C)C(=O)OC(C)(C)C", "inhibition": "-2.56%"}, {"smiles": "CC(C)NC(=O)N(C)C[C@H]1Oc2ccc(N)cc2C(=O)N(C)C[C@@H]1C", "inhibition": "0.428%"}]}]}
